Published values collected from several papers.
Lines come from different studies, so protocols differ.
Observed: cell growth or viability

Structure (SMILES) | cell line | assay | conditions | IC50
O=C1NC(=NCc2cccs2)S/C1=C\c1ccc2ncccc2c1 | SR | – | – | 0.372 µM
O=C1Nc2ccc(Cl)cc2/C1=N/NC(=O)c1cc2ccccc2[nH]1 | ZR75 | – | – | 18 µM
COc1cc(N2CCC(N3CCN(C)CC3)CC2)ccc1Nc1ncc(Cl)c(Nc2ccccc2S(=O)(=O)C(C)C)n1 | Rh41 | – | 72 h | 0.07 µM
CN1C(=O)/C(=N\NC(=O)c2cc3ccccc3[nH]2)c2cc(Cl)ccc21 | ZR75 | – | – | 0.84 µM
O=C(Nc1ccc2[nH]ncc2c1)c1cccc(NC(=S)Nc2cc(C(F)(F)F)cc(C(F)(F)F)c2)c1 | KM12 | ATP luminescence | 72 h | 19.6 µM
O=C1Nc2ccc(F)cc2/C1=N/NC(=O)c1cc2ccccc2[nH]1 | ZR75 | – | – | > 30 µM
C[C@@H](Oc1cc(-c2cnn(C3CCNCC3)c2)cnc1N)c1c(Cl)ccc(F)c1Cl | Rh41 | – | 72 h | 0.45 µM
O=C(Nc1ccccc1)Nc1cccc(C(=O)Nc2ccc3[nH]ncc3c2)c1 | KM12 | ATP luminescence | 72 h | > 50 µM
O=C1Nc2ccc(Br)cc2/C1=N/NC(=O)c1cc2ccccc2[nH]1 | ZR75 | – | – | 21.9 µM
O=C(Nc1ccc(Br)cc1)Nc1cccc(C(=O)Nc2ccc3[nH]ncc3c2)c1 | KM12 | ATP luminescence | 72 h | > 50 µM
COc1cc(C2Oc3cc([C@H]4Oc5cc(O)cc(O)c5C(=O)[C@@H]4O)ccc3OC2CO)ccc1O (stereo partly shown) | Hep3B | CCK-8 | 72 h | 7.21 µM
O=C(Nc1cccc(C(=O)Nc2ccc3[nH]ncc3c2)c1)Nc1ccccc1Cl | KM12 | ATP luminescence | 72 h | > 50 µM
FC(F)(F)c1ccc(C(c2c[nH]c3ccccc23)c2c[nH]c3ccccc23)cc1 | PPC-1 | ATP luminescence | 22 h | 17.6 µM
O=C(Nc1ccc(I)cc1)Nc1cccc(C(=O)Nc2ccc3[nH]ncc3c2)c1 | KM12 | ATP luminescence | 72 h | > 50 µM
COC(=O)/C=C/C=C/c1ccc2c(c1)OCO2 | COR-L23 | SRB | – | 95.6 µM
CCC(C(=O)COc1c(F)c(F)cc(F)c1F)n1cc([C@](C)(CC(C)C)NCc2ccc3ncccc3c2)nn1 (stereo partly shown) | BESM | – | 72 h | > 10 µM
COc1cc(Nc2nccc(-c3cnn4nc(OC)ccc34)n2)cc(C(F)(F)F)c1 | NCI-H2110 | ATP luminescence | – | 0.63 µM
O=C(Nc1ccc(Cl)cc1)Nc1cccc(C(=O)Nc2ccc3[nH]ncc3c2)c1 | KM12 | ATP luminescence | 72 h | > 50 µM
CCC(C(=O)COc1c(F)c(F)cc(F)c1F)n1cc([C@@](C)(NCc2ccc3ncccc3c2)C2CCC2)nn1 (mixture of isomers) | BESM | – | 72 h | > 10 µM
[Fe+2].c1cc[cH-]c1.c1cc[cH-]c1 | BL2 | MTT | 48 h | > 100 µM
CC(=O)Oc1ccc2c(c1)C(C)=CC(C)(C)N2Cc1ccccc1 | Hep3B | MTT | 72 h | 8 µM
CC(C)C(=O)Nc1ccc([N+](=O)[O-])c(C(F)(F)F)c1 | Hep3B | CCK-8 | 48 h | > 50 µM
